For this series, the system named is MS2 coat protein. Nature of the series: apparent Kd, MS2 coat protein; higher = weaker binding; RNA-MaP array; FMN 200 µM where present. The essentials:
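Green signal from SNAP-549-labelled MS2 coat protein was normalised to red-channel RNA signal and to the median Fmax of control clusters. The protein was titrated from 0.7 or 1.5 nM, doubling to 3 µM, without and then with constant ligand, over designs transcribed by stalled E. coli RNA polymerase on Illumina sequencing-chip clusters, in 100 mM Tris-HCl pH 7.5, 80 mM KCl, 4 mM MgCl2, BSA, DTT, yeast tRNA and Tween-20. The apparent Kd is the median of filtered per-cluster binding-curve fits.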

[1] abbreviates: designed as: OFF switch for flavin mononucleotide, no ligand.
Where [2] appears, read: ligand present: flavin mononucleotide, designed as: OFF switch for flavin mononucleotide.
Setting [3] is: designed as: ON switch for flavin mononucleotide, no ligand.
Where [4] appears, read: ligand present: flavin mononucleotide, designed as: ON switch for flavin mononucleotide.

On to “GUAGGGUCAGGAUAUACGGGCGGAGGGAUGUAUUGUAGUUGGUAGAAGGGACAUGAGGAUCACCCAUGUAAGAA”, for which the “apparent Kd” value is, setting by setting: under setting [1], 29.7 nM; under setting [2], 26.2 nM.
For “CAGUACUGAGGAUAUACAUGAGGAUCACCCAUGUGUUCCAGCUAGGAAACGAGCAAAAGUAGAAGGCAGUACUG”, in that order: 21.9 nM and 282 nM.
For “CGCGCUUUAGGAUAUGCGUGAUGUCGUCGGCGUUGUGGUUCACAUGAGGAUCACCCAUGUAGAAGGGAGGUGUG”, in that order: 205 nM and 175 nM.
For “CGCUAGUCAGGAUAUACGAACAUGUCACCAGACGUGAAGGGACAUGAGGAUCACCCAUGUAGAAGGGACUAGCA”, in that order: 90.5 nM and 267 nM.
Take “AAUAUAAAGCAGAAGGCCUUAUUACAUGAGGAUCACCCAUGUAAUCGUGGGAGGAUAUGCAUGAUACAAGUACGUUUGGUAGGA”: the “apparent Kd” value reads like this: under setting [3], 8.76 nM; under setting [4], 5.22 nM.
For “UUGGCAACGUAGAAGGGUGACAUGAGGAUCACCCAUGUGCCGAUAUUUCUCGAGAUAUGUCGGCCACAGGAUAUACGUGCCAUC”, in that order: 32.3 nM and 57.9 nM.
For “UCCACUGCUGAGAAGGGAUAGAUAUCGUUCUAGUCAGGAUAUCAAUACAGUGCAGCAUGAGGACAUGAGGAUCACCCAUGUAUU”, in that order: 14.2 nM and 10.9 nM.
For the sequence “GUCAUCAAUGAAGGAUAUCUAUGUCCAACAUGAGGAUCACCCAUGUUGAGGAUUACCUAUGUGUAGGAGAAGGUCAAUAUAACU”, the “apparent Kd” value is 8.01 nM under setting [3] and 6.91 nM under setting [4].
For the sequence “GGCUCCGCUCGAGGAUAUAGCUGCAUGUAGUGUCCUGAGGCACAUGAGGAUCACCCAUGUGUAGGCUAGAAGGCGACGGACGCU”, the “apparent Kd” value is, setting by setting: under setting [1], 76.1 nM; under setting [2], 138 nM.
For the sequence “CCGGAAACGGGUAGCCUGACAUGAGGAUCACCCAUGUGAACCAAGGAUAUGGAUCCUAAUUGGAUCCAGAAGGUGGAAGGCUAC”, the “apparent Kd” value reads like this: under setting [3], 243 nM; under setting [4], 45.3 nM.
Regarding “GCCGUAAGUGUGAGGAUAUACCUAUGGAAACAUAGGUAGAAGGCACAUGAGGAUCACCCAUGUUCUUAAUCGGC”, the “apparent Kd” value is 134 nM under setting [1] and 329 nM under setting [2].
With “GAUAGGACAGAGAAGGUACGUGCUAGAGAUACUAGCAAAAUUUCCUCACAUGAGGAUCACCCAUGUAAGGAUAUCUGUCCUAUC”, the “apparent Kd” value runs as follows: under setting [1], 4.44 nM; under setting [2], 4.8 nM.
With “GGACGGAAAGUGAGGAUAUGCUCUACCUCGGUAGAGCAGAAGGCACAUGAGGAUCACCCAUGUGAUUACUGUUC”, the “apparent Kd” value runs as follows: under setting [1], 25.5 nM; under setting [2], 184 nM.
For the sequence “UUGGACGUCGUAGGAUAUGUAGGAUAUUGCUACAUGAGGAUCACCCAUGUUGACAUGGAAGAAGGACAGAAGGACGAUGUCCAU”, the “apparent Kd” value is 43.8 nM under setting [3] and 5.59 nM under setting [4].
With “UGACGGAGCAGAGGAUAUUACAUGAGGAUCACCCAUGUAUGAACCAAUAGCUGGAAACAGCAAUGUAAGAAGGCUGCUCCGACA”, the “apparent Kd” value was 11.6 nM under setting [1] and 147 nM under setting [2].
On to “AUAAACAUGAGGAUCACCCAUGUGAGAAGGCGCAUUACUAUAUUUAUACACUUUAAUACUAACAGCGAGGAUAUCACCUCAUAA”, for which the “apparent Kd” value is 15.8 nM under setting [1] and 24.7 nM under setting [2].
As to “GCCUUACUGGUCAGGAUAUACAUUUGUUACUCUUUGUAGAAGGGACAUGAGGAUCACCCAUGUACAUUACAUUC”, the “apparent Kd” value by setting is: under setting [1], 20.8 nM; under setting [2], 27.2 nM.
For “CCGAUAAGGAGAGGAUAUGGACAUGAGGAUCACCCAUGUACAUGGGAAUAUAUACUGAAUUUUUACUAGAAGGCUUACAUAAAU”, in that order: 15.6 nM and 12.6 nM.
For “GCAUGUAAGCAGAAGGGCAGACAUUUUGAUGCUGCAGGAUAUGCAGAAUCAUAUCCACAUGAUAACAUGAGGAUCACCCAUGUA”, in that order: 19.9 nM and 24.3 nM.
On to “AAACUACUAGGAUAUACAACGGUGUCCUAACUACUAAGAAAACAUGAGGAUCACCCAUGUAGAAGGAGUAGUGA”, for which the “apparent Kd” value by setting is: under setting [1], 34.5 nM; under setting [2], 62.3 nM.
With “UUUGUAUAGCAAGGAUAUGUUUAAUUAUAGUUGCCUCAUACAUGAGGAUCACCCAUGUUUUACUUACAGAAGGUGCAAUGAUUU”, the “apparent Kd” value under setting [1] turned out to be 316 nM and the “apparent Kd” value under setting [2] was determined as 317 nM.
As to “CGUCGCUGUCGAGAGGAUAUGCGGUGGUGGACAUGAGGAUCACCCAUGUUAGCGAUAGCAUCACGGUAGAAGGCUCUUACGACUG”, the “apparent Kd” value runs as follows: under setting [3], 21.4 nM; under setting [4], 20.6 nM.
For “GUAGCUAUCGGAGGAUAUUCAUUAUACAUGAGGAUCACCCAUGUUAAAGUGGGAGAAGGCCGAUAGCUACAAGAGCGAAAGCUC”, in that order: 35.8 nM and 8.13 nM.
For “UUCUUACAUGAGGAUCACCCAUGUGUUGUCGUGGGAGGAUAUCCUUGUUCGGUGGCGUUGGGAGAAGGCCUAUGUU”, in that order: 39.3 nM and 73.2 nM.
For “AGCCGAAGCGCAGGAUAUACAUGUAUACAUGAGGAUCACCCAUGUAGCAACACGUGGUAGUGAUUGUAGAAGGGUGCUCGGCGC”, in that order: 32.8 nM and 30 nM.
As to “UGUCUGAGCAGAGGAUAUUACAUGAGGAUCACCCAUGUAUGAACCAAUAGCUGGAAACAGCAAUGUAAGAAGGCUGCUCCGACA”, the “apparent Kd” value stood at 12.6 nM under setting [1] and 199 nM under setting [2].
With “CCGUGACAUGAGGAUCACCCAUGUACUCGAGAAAUCGAGUGUAGAAGGGUGACCGGUCGUUUGGCACAGGAUAUACACGGUGUG”, the “apparent Kd” value stood at 16.6 nM under setting [3] and 8.92 nM under setting [4].
“GGUCCACAUGAGGAUCACCCAUGUCAGGAUAUAUACGGCACAAUAAUAAGUGCCGCCCAUAGAAGGGACGCUGG”: the “apparent Kd” value stood at 15.7 nM under setting [1] and 26.1 nM under setting [2].
On to “UUGAUACAUACCUCCAUAAACAUGAGGAUCACCCAUGUAAGUGAGGAUAUAGAUUGUUUAGUAUACUAGAAGGCACUUAGAUAU”, for which the “apparent Kd” value runs as follows: under setting [1], 13.1 nM; under setting [2], 11.9 nM.
For “GUUCUGCUAGGAUAUGCAUCAACGGGAUAGCCUACGCGGAAACAUGAGGAUCACCCAUGUAGAAGGAGCUGAAC”, in that order: 30.3 nM and 30.6 nM.
For “GUUAUUAACAAGAAGGCAUACAUGAGGAUCACCCAUGUUCUACAUGGAUAAUGAGGAUAUUGCUAAUACAUGAGGAUCACCCAU”, in that order: 48.8 nM and 53.8 nM.
For “GCACUGGAUGUAGGAUAUCAGGACGAUAAGUCCUGAGAAGGACAUGAGGAUCACCCAUGUAAAAACUUCCCAGUGCAUAAUAUA”, in that order: 15.4 nM and 18 nM.
As for “GCAUACAUUCGAGGAUAUCGGUGAACAAAUUAACGAGAAGGCGAUAUAAUUUUUAAACUUAUUGACAUGAGGAUCACCCAUGUA”, the “apparent Kd” value by setting is: under setting [3], 23.2 nM; under setting [4], 20.8 nM.
For “GGAACAACAUGAGGAUAUCGAUGAGUAUAGAGUCGAGAAGGCAUGUCAUAAGACAUGAGGAUCACCCAUGUAGUUACAAUACCA”, in that order: 1010 nM and 69.2 nM.
Turning to “GUCAGCUCGUGAGGAUAUACAACACUGCUUCGGCAGUGUAUUAAGAUCACAUGAGGAUCACCCAUGUAGAAGGCACGAGGUGAU”, the “apparent Kd” value reads like this: under setting [1], 20.5 nM; under setting [2], 245 nM.
For “CCAGCAAAUGUAAGGAUAUGCUGGUCCUUGGAUCAGCAGAAGGUACAUGAGGAUCACCCAUGUCGUGGAGCUGG”, in that order: 29.4 nM and 160 nM.
Take “GAAGGGUAUGAGAAGGCAUAAUUUAUAUUACCACAUGUUUACAUGAGGAUCACCCAUGUUUCCUAUGAGGAUAUCAUACCGAGA”: the “apparent Kd” value under setting [1] stood at 12.4 nM and the “apparent Kd” value under setting [2] was 12.7 nM.
For “GCCAGGCAUGUAGGAUAUCCAUUGCGUCGCGUUGGAGAAGGGCAACACACAUGAGGAUCACCCAUGUGGUCACCCAUGUAGUGU”, in that order: 489 nM and 524 nM.
For the sequence “ACUACGAUAGCGAUAUGAUCGAGAGAUCAUGUCGCUAAAUUUAGAAGGACAUGAGGAUCACCCAUGUAGGAUAUGGGUCGUAGA”, the “apparent Kd” value was found to be 28 nM under setting [3] and 9.62 nM under setting [4].
Turning to “GGAUAGUGUCGUUAUCCGUAGCGAACAUGAGGAUCACCCAUGUAGGAUAUGUUAUUAAACUAAUAACAGAAGGGCGUGAGUCUC”, the “apparent Kd” value is, setting by setting: under setting [1], 429 nM; under setting [2], 480 nM.
Turning to “GGUGUCAUCGAGAAGGCCUCAACAUGAGGAUCACCCAUGUUGUAAUAUGGGAGGAUAUCGAUGAUACAGCUACGUUUCGUAGCA”, the “apparent Kd” value reads like this: under setting [3], 18.5 nM; under setting [4], 6.1 nM.
In the case of “GGAUAGGACAGAGGAUAUACGUGCUAGAGAUACUAGCUACAAAUCCUUACAUGAGGAUCACCCAUGUAGAAGGCUGUCCUAUCG”, the “apparent Kd” value under setting [1] came out at 19.3 nM and the “apparent Kd” value under setting [2] was found to be 38.3 nM.
Take “AGAAUUGGUAGAUAAAAGGUCACACAGGAUAUACUCCCAACAUGAGGAUCACCCAUGUACUGGCGGUAGAAGGGUGGGAUCCUC”: the “apparent Kd” value by setting is: under setting [3], 33.6 nM; under setting [4], 8.52 nM.
With “GAUUCGGGAGGAUAUACAUGAGGAUCACCCAUGUGUUUUUUGUGUGUUUUGUUAUCGUGUAGAAGGUUUGGGUC”, the “apparent Kd” value was found to be 117 nM under setting [1] and 172 nM under setting [2].
Regarding “CUUUAACACCAGAAGGACAUGAGGAUCACCCAUGUAGGAUAUGGGACUCCUAGUAGGCAUAUUGUGCUUCCGGUAGGACAAGGA”, the “apparent Kd” value reads like this: under setting [3], 478 nM; under setting [4], 62.2 nM.
For “AGUUAAUAUCGAGGAUAUGUCUAGACACAUGAGGAUCACCCAUGUAUGUGUAUAGAAGGCGAAAAUAACAGCAUGUUACAUGCA”, in that order: 37.4 nM and 19.9 nM.
For the sequence “GACUUGUCAGGAUAUCUUACAUAAACAUCGUAGUUACAAUUGGAGAAGGGACAUGAGGAUCACCCAUGUUUGCG”, the “apparent Kd” value by setting is: under setting [1], 25.1 nM; under setting [2], 29.3 nM.
For “AUCAGCUCGUCAGGAUAUACGUCACUGCUUCGGCAGUGUGAAAAGAUCACAUGAGGAUCACCCAUGUAGAAGGGACGAGCUGAU”, in that order: 9.15 nM and 120 nM.
